Measured values reported in ChEMBL document CHEMBL1155246, “Synthesis, antioxidant properties and radioprotective effects of new benzothiazoles and thiadiazoles” (Bioorg Med Chem, 2009).

Tests used:
[1] = tested on: Radical scavenging activity; assay: Antioxidant activity assessed as DPPH free radical scavenging activity by UV spectroscopic method; assay type: functional
[2] = Antioxidant activity assessed as ABTS free radical scavenging activity by radical cation discoloration assay; assay type: functional
In short: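 ABTS radical cation made by mixing aqueous 7.0 mM ABTS with potassium persulfate to 3.5 mM final and holding overnight in the dark. It was diluted with ethanol to an initial A734 of 0.70 at 30 °C. Test compound was added at several concentrations. Absorbance at 734 nm was read at 0, 0.5 and 1 min, then every 5 min to steady state. IC50 was taken as the concentration giving 50% reduction of the radical cation.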

[3] = Acute toxicity in Swiss CD1 mouse assessed as lethality after 48 hrs; assay type: organism-based; conditions: in vivo
In short: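 Male six-week-old Swiss CD1 mice; compound given intraperitoneally at different concentrations; deaths counted at 48 h to derive LD50tox/48H, the concentration killing 50% of animals.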

Mus musculus [4] = assay: Radioprotective activity against gamma radiation-induced toxicity in Swiss CD1 mouse assessed as survival at 368 mg/kg, ip administered 90 mins before 10.2 Gy irradiation measured after 30 days; assay type: functional; conditions: Swiss CD1, light or radiation study, route intraperitoneal
In short: (§1)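 Male six-week-old Swiss CD1 mice, 10 per group; compound in Mygliol 812 given ip (20 ml/kg) at maximum tolerated dose (1/2 LD50tox/48H) 90 min before 60Co gamma irradiation (300 mGy/min) at 8.2 Gy (LD99.9/30days) or 10.2 Gy; survival percentage at day 30.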

Mus musculus [5] = assay: Radioprotective activity against gamma radiation-induced toxicity in Swiss CD1 mouse assessed as survival at 368 mg/kg, ip administered 90 mins before 8.2 Gy irradiation measured after 30 days; assay type: functional; conditions: Swiss CD1, light or radiation study, route intraperitoneal; in short: as §1
Mus musculus [6] = assay: Radioprotective activity against gamma radiation-induced toxicity in Swiss CD1 mouse assessed as survival at 340 mg/kg, ip administered 90 mins before 10.2 Gy irradiation measured after 30 days; assay type: functional; conditions: Swiss CD1, light or radiation study, route intraperitoneal; in short: as §1
Mus musculus [7] = assay: Radioprotective activity against gamma radiation-induced toxicity in Swiss CD1 mouse assessed as survival at 340 mg/kg, ip administered 90 mins before 8.2 Gy irradiation measured after 30 days; assay type: functional; conditions: Swiss CD1, light or radiation study, route intraperitoneal; in short: as §1
Mus musculus [8] = assay: Radioprotective activity against gamma radiation-induced toxicity in Swiss CD1 mouse assessed as survival at 308 mg/kg, ip administered 90 mins before 8.2 Gy irradiation measured after 30 days; assay type: functional; conditions: Swiss CD1, light or radiation study, route intraperitoneal; in short: as §1
Mus musculus [9] = assay: Radioprotective activity against gamma radiation-induced toxicity in Swiss CD1 mouse assessed as survival at 308 mg/kg, ip administered 90 mins before 10.2 Gy irradiation measured after 30 days; assay type: functional; conditions: Swiss CD1, light or radiation study, route intraperitoneal; in short: as §1
Mus musculus [10] = assay: Radioprotective activity against gamma radiation-induced toxicity in B6D2F1 mouse assessed as survival at 260 mg/kg, ip administered 15 mins before 10.8 Gy irradiation measured after 30 days; assay type: functional; conditions: B6D2F1, light or radiation study, route intraperitoneal
Mus musculus [11] = assay: Radioprotective activity against gamma radiation-induced toxicity in Swiss CD1 mouse assessed as survival at 260 mg/kg, ip administered 90 mins before 10.2 Gy irradiation measured after 30 days; assay type: functional; conditions: Swiss CD1, light or radiation study, route intraperitoneal; in short: as §1
Mus musculus [12] = assay: Radioprotective activity against gamma radiation-induced toxicity in Swiss CD1 mouse assessed as survival at 260 mg/kg, ip administered 90 mins before 8.2 Gy irradiation measured after 30 days; assay type: functional; conditions: Swiss CD1, light or radiation study, route intraperitoneal; in short: as §1
Mus musculus [13] = assay: Radioprotective activity against gamma radiation-induced toxicity in B6D2F1 mouse assessed as survival at 260 mg/kg, ip administered 15 mins before 8.8 Gy irradiation measured after 30 days; assay type: functional; conditions: B6D2F1, light or radiation study, route intraperitoneal
Mus musculus [14] = assay: Radioprotective activity against gamma radiation-induced toxicity in Swiss CD1 mouse assessed as survival at 349 mg/kg, ip administered 90 mins before 8.2 Gy irradiation measured after 30 days; assay type: functional; conditions: Swiss CD1, light or radiation study, route intraperitoneal; in short: as §1
Mus musculus [15] = assay: Radioprotective activity against gamma radiation-induced toxicity in Swiss CD1 mouse assessed as survival at 349 mg/kg, ip administered 90 mins before 10.2 Gy irradiation measured after 30 days; assay type: functional; conditions: Swiss CD1, light or radiation study, route intraperitoneal; in short: as §1
Mus musculus [16] = assay: Radioprotective activity against gamma radiation-induced toxicity in Swiss CD1 mouse assessed as survival at 480 mg/kg, ip administered 90 mins before 10.2 Gy irradiation measured after 30 days; assay type: functional; conditions: Swiss CD1, light or radiation study, route intraperitoneal; in short: as §1
Mus musculus [17] = assay: Radioprotective activity against gamma radiation-induced toxicity in B6D2F1 mouse assessed as survival at 480 mg/kg, ip administered 15 mins before 8.8 Gy irradiation measured after 30 days; assay type: functional; conditions: B6D2F1, light or radiation study, route intraperitoneal
Mus musculus [18] = assay: Radioprotective activity against gamma radiation-induced toxicity in Swiss CD1 mouse assessed as survival at 480 mg/kg, ip administered 90 mins before 8.2 Gy irradiation measured after 30 days; assay type: functional; conditions: Swiss CD1, light or radiation study, route intraperitoneal; in short: as §1
Mus musculus [19] = assay: Radioprotective activity against gamma radiation-induced toxicity in B6D2F1 mouse assessed as survival at 240 mg/kg, ip administered 15 mins before 8.8 Gy irradiation measured after 30 days; assay type: functional; conditions: B6D2F1, light or radiation study, route intraperitoneal
Mus musculus [20] = assay: Radioprotective activity against gamma radiation-induced toxicity in Swiss CD1 mouse assessed as survival at 400 mg/kg, ip administered 90 mins before 10.2 Gy irradiation measured after 30 days; assay type: functional; conditions: Swiss CD1, light or radiation study, route intraperitoneal; in short: as §1
Mus musculus [21] = assay: Radioprotective activity against gamma radiation-induced toxicity in Swiss CD1 mouse assessed as survival at 400 mg/kg, ip administered 90 mins before 8.2 Gy irradiation measured after 30 days; assay type: functional; conditions: Swiss CD1, light or radiation study, route intraperitoneal; in short: as §1
Mus musculus [22] = assay: Radioprotective activity against gamma radiation-induced toxicity in B6D2F1 mouse assessed as survival at 400 mg/kg, ip administered 15 mins before 8.8 Gy irradiation measured after 30 days; assay type: functional; conditions: B6D2F1, light or radiation study, route intraperitoneal
Mus musculus [23] = assay: Radioprotective activity against gamma radiation-induced toxicity in B6D2F1 mouse assessed as survival at 400 mg/kg, ip administered 15 mins before 10.8 Gy irradiation measured after 30 days; assay type: functional; conditions: B6D2F1, light or radiation study, route intraperitoneal

IC50 [1]	Compound	IC50 ([2]; read-out: IC50)	other results
> 4000 µM	N=c1sc2ccccc2n1CCO	–	–
> 4000 µM	CCOc1ccc2nc(N)sc2c1	–	–
> 4000 µM	Cc1ccc2c(c1)sc(=N)n2CCO	–	–
3170 µM	Cc1ccc2nc(NCCS)sc2c1	4040 µM	–
2400 µM	CCc1nn(CCO)c(=N)s1	–	–
3500 µM	CCSc1nn(CCO)c(=N)s1	–	–
> 4000 µM	CCc1nnc(N)s1	–	–
46 µM	CCOc1ccc2nc(S)sc2c1	88.4 µM	–
> 4000 µM	CCC(=O)Nc1nc2ccccc2s1	–	–
1400 µM	CCOc1ccc2c(c1)sc(=N)n2CCO	–	–
> 4000 µM	CCSc1nnc(N)s1	–	–
> 4000 µM	CCC(=O)Nc1nc2ccc(C)cc2s1	–	–
> 4000 µM	CCSc1nnc(NC(=O)CC)s1	–	–
> 4000 µM	CCOc1ccc2nc(NC(=O)CC)sc2c1	–	–
> 4000 µM	CCC(=O)Nc1nnc(CC)s1	–	–

More lines, now with the values behind:

Compound	IC50 [1]	IC50 ([2]; read-out: IC50)	other results
CCSc1nn(CCSS(=O)(=O)O)c(=N)s1	–	8.32 µM	–
CCOc1ccc2c(c1)sc(=N)n2CCSS(=O)(=O)O	–	–	IC50 [2]: ND(Insoluble)
CCSc1nnc(NCCS)s1	110 µM	390 µM	LD50 at 48 h [3]: > 736 mg/kg; survival at 368 mg/kg (Mus musculus [4]): 0%; survival at 368 mg/kg (Mus musculus [5]): 0%
CCc1nnc(S)s1	84 µM	21.3 µM	survival at 340 mg/kg (Mus musculus [6]): 0%; LD50 at 48 h [3]: > 680 mg/kg; survival at 340 mg/kg (Mus musculus [7]): 30%
SCCNc1nc2ccccc2s1	1390 µM	1520 µM	survival at 308 mg/kg (Mus musculus [8]): 60%; LD50 at 48 h [3]: > 616 mg/kg; survival at 308 mg/kg (Mus musculus [9]): 0%
CCc1nn(CCSS(=O)(=O)O)c(=N)s1	–	51.9 µM	–
Cc1ccc2nc(S)sc2c1	91 µM	76.7 µM	survival at 260 mg/kg (Mus musculus [10]): 0%; LD50 at 48 h [3]: > 520 mg/kg; survival at 260 mg/kg (Mus musculus [11]): 0%; survival at 260 mg/kg (Mus musculus [12]): 80%; survival at 260 mg/kg (Mus musculus [13]): 100%
CCSc1nnc(S)s1	53 µM	23.1 µM	survival at 349 mg/kg (Mus musculus [14]): 0%; LD50 at 48 h [3]: 698 mg/kg; survival at 349 mg/kg (Mus musculus [15]): 0%
N=c1sc2ccccc2n1CCSS(=O)(=O)O	–	–	IC50 [2]: ND(Insoluble)
CCc1nn(CCSP(=O)(O)O)c(=N)s1	–	90.3 µM	–
Cc1ccc2c(c1)sc(=N)n2CCSS(=O)(=O)O	–	–	IC50 [2]: ND(Insoluble)
CCSc1nn(CCSP(=O)(O)O)c(=N)s1	–	76.9 µM	–
Sc1nc2ccccc2s1 [2-MERCAPTOBENZOTHIAZOLE]	92 µM	79.8 µM	survival at 480 mg/kg (Mus musculus [16]): 0%; survival at 480 mg/kg (Mus musculus [17]): 100%; LD50 at 48 h [3]: > 960 mg/kg; survival at 480 mg/kg (Mus musculus [18]): 60%; survival at 240 mg/kg (Mus musculus [19]): 90%
NCCCNCCSP(=O)(O)O [AMIFOSTINE]	100 µM	–	survival at 400 mg/kg (Mus musculus [20]): 20%; survival at 400 mg/kg (Mus musculus [21]): 50%; LD50 at 48 h [3]: 800 mg/kg; survival at 400 mg/kg (Mus musculus [22]): 100%; survival at 400 mg/kg (Mus musculus [23]): 60%
O=C1O[C@H]([C@@H](O)CO)C(O)=C1O [ASCORBIC ACID]	20 µM	46.5 µM	–
N[C@@H](CCC(=O)N[C@@H](CS)C(=O)NCC(=O)O)C(=O)O [GLUTATHIONE]	96 µM	–	–
Cc1c(C)c2c(c(C)c1O)CCC(C)(C(=O)O)O2 (stereo not drawn) [TROLOX]	34 µM	–	–
